The source of these data is PMC8559613 (Journal of biomolecular screening, 2016).

Data set [1] can be described thus: Resazurin cytotoxicity assay in wild-type HEK293T cells. Format: cell-based. The following applies: human. In a few lines: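 Untransfected HEK293T cells in DMEM with 10% FBS, seeded at 5,000 cells/well and held 24 h. Prodrug given at 0–100 μM with medium changed daily for 69 h. Resazurin (0.01% w/v) added for a further 3 h (72 h total). Fluorescence read at ex 565/em 595 nm. IC50 from variable-slope dose-response fit. Controls: 0.1% DMSO vehicle and 2% Triton X-100.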
Background: Alamar Blue is a resazurin reagent that responds to reducing activity.

For data set [2], the system named is KLE cells. Description: Annexin V-FITC/PI apoptosis assay in KLE cells. Format: cell-based, human. The settings on record: for pro-apoptotic effect (early apoptotic cell population relative to untreated cells): 50 μM, without α-NF, 24, 48 and 72 h; for concentration dependence of pro-apoptotic effect: 10, 50 and 100 μM, without α-NF, 72 h. In a few lines: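 KLE cells grown in DMEM/F-12 (1:1) with 10% FBS were seeded in 6-well plates and used on day 7 post-seeding. Prodrug was given without α-NF at 50 μM for 24, 48 or 72 h, or at 10, 50 or 100 μM for 72 h. Controls received no prodrug. Cells were double-stained with Annexin V-FITC/PI and run on flow cytometry. % early apoptotic cells was compared with untreated controls by one-way ANOVA with Dunnett post test. Triplicate or quadruplicate.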

Data set [3] has as its system KLE cells. Description: Cell cycle analysis. The following applies: 72 h; for % of cells in >4N / % of cells in G0/G1 / % of cells in G2/M / % of cells in S / % of cells in Sub-G1: mean ± SD; for cell cycle effects in CYP1B1-inhibited KLE cells / cell cycle effect in KLE cells compared to untreated cells: 10 and 100 μM. Format: cell-based, human. In a few lines: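 KLE cells, day 7 post-seeding, exposed to 10 or 100 μM prodrug with or without 10 μM α-NF for 72 h; untreated cells received no prodrug. Cells harvested, fixed in 70% (v/v) ethanol at −20°C overnight, then stained with PI/RNase buffer for 30 min at room temperature. DNA content read by flow cytometry. Run in triplicate or quadruplicate.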

For data set [4] the following is noted: after the 14th daily oral administration of 6 mg/kg, vervet monkeys; cited from earlier work.
Data set [5] is described as follows: Resazurin cytotoxicity assay in CYP1B1-transfected HEK293T cells. The format is cell-based. The following applies: human, HEK293T cells transfected with CYP1B1.
Data set [6] in a line: Resazurin cytotoxicity assay in HepaRG cells. Format: cell-based. The settings on record: human. In a few lines: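 HepaRG cells grown 2 weeks in Growth medium, then 2 weeks in Differentiation medium, then seeded at 5,000 cells/well. Prodrug given at 0–100 μM with medium changed daily for 69 h. Resazurin (0.01% w/v) added for a further 3 h (72 h total). Fluorescence read at ex 565/em 595 nm. IC50 from variable-slope dose-response fit. Controls: 0.1% DMSO vehicle and 2% Triton X-100.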

In data set [7] the test system is KLE cells. Format: cell-based.
For data set [8], the system named is CYP1B1. Description: EROD activity assay in KLE cells. The format is cell-based. The settings on record: human, probe 7-ER (0.8 μM).
Setting [9] is: 100 μM prodrug, with 10 μM α-NF.

`CONC(=N)c1ccc(-c2ccc(-c3ccc(C(=N)NOC)cn3)o2)cc1` [DB844, N-methoxy-6-{5-[4-(N-methoxyamidino)phenyl]-furan-2-yl}-nicotinamidine]: in data set [1], the concentration for half-maximal inhibition (IC50) – broadly, the concentration that inhibits the measured activity by half – at 72 h came out at 37.9 ± 0.9 µM. Also, in data set [2], the “pro-apoptotic effect (early apoptotic cell population relative to untreated cells)” value is reported as “significant increase in the early apoptotic cell population” and the “concentration dependence of pro-apoptotic effect” value is on record as “concentration-dependent pro-apoptotic effects”. For the same compound, in data set [3] (10 μM prodrug, with 10 μM α-NF), the “% of cells in >4N” value is 4.9 ± 0.9%, the “% of cells in G0/G1” value is 41.1 ± 1.5%, the “% of cells in G2/M” value was 40.7 ± 2.9% and the “% of cells in S” value was found to be 7.9 ± 1.5%. In addition, in data set [3] (10 μM prodrug, with 10 μM α-NF), the “% of cells in Sub-G1” value stood at 4.1 ± 1.1%. In addition, in data set [3] (10 μM prodrug, without α-NF), the “% of cells in >4N” value is reported as 6.3 ± 1.9%, the “% of cells in G0/G1” value was determined as 38.7 ± 2.1%, the “% of cells in G2/M” value stood at 47.3 ± 0.5% and the “% of cells in S” value is given as 8.0 ± 1.4 %. The “% of cells in Sub-G1” value in data set [3] (10 μM prodrug, without α-NF) came to 4.6 ± 0.8%. Further, in data set [3] (setting [9]), the “% of cells in >4N” value turned out to be 3.4 ± 0.6%, the “% of cells in G0/G1” value is on record as 43.3 ± 0.4%, the “% of cells in G2/M” value came to 41.8 ± 1.1% and the “% of cells in S” value amounted to 5.6 ± 0.7%. The “% of cells in Sub-G1” value in data set [3] (setting [9]) is recorded as 4.3 ± 0.9%. Further, in data set [3] (100 μM prodrug, without α-NF), the “% of cells in >4N” value is on record as 3.7 ± 0.9%, the “% of cells in G0/G1” value turned out to be 43.9 ± 1.2 %, the “% of cells in G2/M” value was 40.6 ± 1.3% and the “% of cells in S” value is 6.6 ± 1.1 %. In data set [3] (100 μM prodrug, without α-NF), the “% of cells in Sub-G1” value came to 5.3 ± 1.5%. The “cell cycle effects in CYP1B1-inhibited KLE cells” value in data set [3] (with 10 μM α-NF) is listed as “absent”. The “cell cycle effect in KLE cells compared to untreated cells” value in data set [3] (without α-NF) is “concentration-dependent G0/G1 cell cycle arrest”. The “average maximal plasma concentration” value in data set [4] is 0.43 µM. The same compound had an IC50 at 72 h in data set [5] of 38.8 ± 0.9 µM. This compound also returned an IC50 at 72 h in data set [6] of 76.3 ± 1.6 µM.
`CON=C(N)c1ccc(-c2ccc(-c3ccc(C(N)=NOC)cc3)o2)cc1` [DB289, 2,5-bis[4-amidinophenyl]furan-bis-O-methylamidoxime]: in data set [2], the “pro-apoptotic effect (early apoptotic cell population relative to untreated cells)” value is listed as “significant increase in the early apoptotic cell population” and the “concentration dependence of pro-apoptotic effect” value is “concentration-dependent pro-apoptotic effects”. In data set [3] (10 μM prodrug, with 10 μM α-NF), the “% of cells in >4N” value is 5.3 ± 1.0%, the “% of cells in G0/G1” value is on record as 39.5 ± 0.6%, the “% of cells in G2/M” value is reported as 39.3 ± 2.9% and the “% of cells in S” value came out at 9.8 ± 1.4%. For the same compound, the “% of cells in Sub-G1” value in data set [3] (10 μM prodrug, with 10 μM α-NF) turned out to be 5.4 ± 0.0%. For the same compound, in data set [3] (10 μM prodrug, without α-NF), the “% of cells in >4N” value is recorded as 1.7 ± 0.6%, the “% of cells in G0/G1” value was found to be 40.0 ± 1.7%, the “% of cells in G2/M” value was 45.0 ± 5.2% and the “% of cells in S” value stood at 5.3 ± 1.1 %. The “% of cells in Sub-G1” value in data set [3] (10 μM prodrug, without α-NF) was 5.1 ± 1.4%. Also, in data set [3] (setting [9]), the “% of cells in >4N” value came to 3.6 ± 0.4%, the “% of cells in G0/G1” value is 43.2 ± 3.4%, the “% of cells in G2/M” value worked out at 42.4 ± 2.6% and the “% of cells in S” value came to 6.1 ± 1.1%. In addition, the “% of cells in Sub-G1” value in data set [3] (setting [9]) is recorded as 4.7 ± 1.0%. In data set [3] (100 μM prodrug, without α-NF), the “% of cells in >4N” value is listed as 4.5 ± 1.3%, the “% of cells in G0/G1” value came out at 43.2 ± 0.8 %, the “% of cells in G2/M” value was 39.5 ± 0.2% and the “% of cells in S” value amounted to 8.3 ± 1.0 %. The “% of cells in Sub-G1” value in data set [3] (100 μM prodrug, without α-NF) amounted to 4.5 ± 0.7%. Further, the “cell cycle effects in CYP1B1-inhibited KLE cells” value in data set [3] (with 10 μM α-NF) is given as “absent”. The “cell cycle effect in KLE cells compared to untreated cells” value in data set [3] (without α-NF) is “concentration-dependent G0/G1 cell cycle arrest”. The “viability of KLE cells” value in data set [7] (50 μM prodrug, KLE cells without α-NF, normalized to vehicle control) is given as 21%.
Turning to `O=c1cc(-c2ccccc2)oc2c1ccc1ccccc12` [α-NF, α-naphthoflavone], the inhibition (commonly the relative decrease from the control value, in per cent) at 24 h, 1 μM in data set [8] turned out to be 81%. The “cytotoxic effect on KLE cells” value in data set [7] (α-NF up to 15 μM) is listed as “did not show any cytotoxic effect”.
